Test results reported in ChEMBL document CHEMBL1122415, “Folate antagonists. 20. Synthesis and antitumor and antimalarial properties of trimetrexate and related 6-[(phenylamino)methyl]-2,4-quinazolinediamines” (1983).
Where “and” joins values, the source holds several entries; their conditions need not be identical. Identical values can stand only once.

What was measured:
Plasmodium berghei [1] = test: Antimalarial effect against trophozoite-induced Plasmodium berghei in mice (Mus musculus) at 20 mg/kg subcutaneous dose; assay type: functional; conditions: 20 mg/kg
Plasmodium berghei [2] = test: Antimalarial effect against trophozoite-induced Plasmodium berghei in mice (Mus musculus) after subcutaneous dose of 10 mg/kg; assay type: functional
Plasmodium berghei [3] = test: Antimalarial effect against trophozoite-induced Plasmodium berghei in mice (Mus musculus) at 40 mg/kg subcutaneous dose; assay type: functional
Plasmodium berghei [4] = test: Antimalarial effect against trophozoite-induced Plasmodium berghei in mice (Mus musculus) at 5 mg/kg subcutaneous dose; assay type: functional
Plasmodium berghei [5] = test: Antimalarial effect against trophozoite-induced Plasmodium berghei in mice (Mus musculus) at 80 mg/kg subcutaneous dose; assay type: functional
Mus musculus [6] = test: Antimalarial effect against trophozoite-induced Plasmodium berghei in mice (Mus musculus) after subcutaneous administration dose of 160 mg/kg; 4 survived after 60 days of post infection; assay type: functional
Mus musculus [7] = test: Antimalarial effect against trophozoite-induced Plasmodium berghei in mice (Mus musculus) after subcutaneous administration dose of 160 mg/kg; 3 survived after 60 days of postinfection; assay type: functional
Mus musculus [8] = organism: Mus musculus; test: Daily dose required for 90% parasitaemia in trophozoite induced Plasmodium berghei in 21 mice; assay type: functional
In short: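 Oral suppressive test in mice against a normal drug-sensitive P. berghei strain. Drug given continuously in the diet for six consecutive days, with doses as free base equivalent. SD90 is the daily dose (mg/kg) giving 90% suppression of parasitemia versus control mice, estimated graphically on semilog paper.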

L1210 [9] = test: Molar concentration required to reduce the number of L1210 cells by 50% after incubation for 2 days; assay type: functional, Mus musculus; conditions: read-out: ID50 (the source's name)
In short: (§1)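 L1210 leukemia cells in tissue culture exposed to drug for 2 days. ID50 is the molar concentration that reduces L1210 cell number by 50%. Mithramycin is the reference drug.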

Mus musculus [10] = test: Antimalarial effect against trophozoite-induced Plasmodium berghei in mice (Mus musculus) after subcutaneous administration dose of 20 mg/kg; 3 survived after 60 days of post infection; assay type: functional
Mus musculus [11] = test: Antimalarial effect against trophozoite-induced Plasmodium berghei in mice (Mus musculus) after subcutaneous administration dose of 320 mg/kg; 3 survived after 60 days of postinfection; assay type: functional
Plasmodium berghei [12] = test: Antimalarial effect against trophozoite-induced Plasmodium berghei in mice (Mus musculus) after subcutaneous dose of 160 mg/kg; assay type: functional
Plasmodium berghei [13] = test: Antimalarial effect against trophozoite-induced Plasmodium berghei in mice (Mus musculus) at 320 mg/kg subcutaneous dose; assay type: functional; conditions: 320 mg/kg
Mus musculus [14] = test: Antimalarial effect against trophozoite-induced Plasmodium berghei in mice (Mus musculus) after subcutaneous administration dose of 10 mg/kg; assay type: functional
Mus musculus [15] = test: (§2) Antimalarial effect against trophozoite-induced Plasmodium berghei in mice (Mus musculus) after subcutaneous administration dose of 20 mg/kg; assay type: functional
Mus musculus [16] = test: as §2; assay type: functional; remark: listed apart in the source
Mus musculus [17] = test: Antimalarial effect against trophozoite-induced Plasmodium berghei in mice (Mus musculus) after subcutaneous administration dose of 2.5 mg/kg; assay type: functional
Mus musculus [18] = test: Antimalarial effect against trophozoite-induced Plasmodium berghei in mice (Mus musculus) after subcutaneous administration dose of 40 mg/kg; 2 survived after 60 days of postinfection; assay type: functional
Mus musculus [19] = test: Antimalarial effect against trophozoite-induced Plasmodium berghei in mice (Mus musculus) after subcutaneous administration dose of 40 mg/kg; assay type: functional
Mus musculus [20] = test: Antimalarial effect against trophozoite-induced Plasmodium berghei in mice (Mus musculus) after subcutaneous administration dose of 320 mg/kg; assay type: functional
Mus musculus [21] = test: Antimalarial effect against trophozoite-induced Plasmodium berghei in mice (Mus musculus) after subcutaneous administration dose of 160 mg/kg; assay type: functional
Mus musculus [22] = test: Antimalarial effect against trophozoite-induced Plasmodium berghei in mice (Mus musculus) after subcutaneous administration dose of 640 mg/kg; assay type: functional
Mus musculus [23] = test: Antimalarial effect against trophozoite-induced Plasmodium berghei in mice (Mus musculus) after subcutaneous administration dose of 40 mg/kg; 3 survived after 60 days of post infection; assay type: functional
Mus musculus [24] = test: Antimalarial effect against trophozoite-induced Plasmodium berghei in mice (Mus musculus) after subcutaneous administration dose of 5 mg/kg; assay type: functional
L1210 [25] = test: Molar concentration required to reduce the number of L1210 cells by 50% after incubation for 2 days (exp 2; assay type: functional; conditions: Mus musculus, L1210, 48 h; read-out: ID50 (the source's name); in short: as §1
Mus musculus [26] = test: Antimalarial effect against trophozoite-induced Plasmodium berghei in mice (Mus musculus) after subcutaneous administration dose of 320 mg/kg; 1 survived after 60 days of post infection

CC(=O)O.Nc1nc(N)c2cc(CN(N=O)c3ccc(Cl)c(Cl)c3)ccc2n1.O
Delta MST (Plasmodium berghei [1]): 6.7 days and 6.8 days | Delta MST (Plasmodium berghei [2]; 10 mg/kg): 3.7 days and 4 days | Delta MST (Plasmodium berghei [3]; 40 mg/kg): 9.9 days and 9.8 days | Delta MST (Plasmodium berghei [4]): 2 days | Delta MST (Plasmodium berghei [5]; 80 mg/kg): 12.3 days and 12 days | Delta MST (Mus musculus [6]): 22.8 days | Delta MST (Mus musculus [7]): 28.7 days | SD90 (Mus musculus [8]): 0.25 mg/kg/day | IC50 (L1210 [9]; Mus musculus, L1210, 48 h): 40 nM | IC50 (L1210 [9]): 70 nM

Cc1c(CN(C=O)c2ccc(Cl)c(Cl)c2)ccc2nc(N)nc(N)c12
Delta MST (Plasmodium berghei [1]): 9.9 days and 9.4 days | Delta MST (Mus musculus [10]): 9.9 days | Delta MST (Plasmodium berghei [2]; 10 mg/kg): 7.7 days and 5.3 days and 3.9 days | Delta MST (Plasmodium berghei [3]): 29.9 days | Delta MST (Plasmodium berghei [4]): 5.3 days | IC50 (L1210 [9]; Mus musculus, L1210, 48 h): 21 nM | IC50 (L1210 [9]): 26 nM

CC(=O)O.Nc1nc(N)c2cc(CNc3cccc(Br)c3)ccc2n1
Delta MST (Plasmodium berghei [1]): 1.5 days and 1.8 days | Delta MST (Mus musculus [11]): 9.2 days | Delta MST (Plasmodium berghei [2]): 0.4 days | Delta MST (Plasmodium berghei [3]): 3.1 days | Delta MST (Plasmodium berghei [5]; 80 mg/kg): 8.8 days and 10.2 days and 3.6 days | Delta MST (Plasmodium berghei [12]): 9.2 days | SD90 (Mus musculus [8]): 9 mg/kg/day | IC50 (L1210 [9]; Mus musculus, L1210, 48 h): 86 nM | IC50 (L1210 [9]): 71 nM | Delta MST (Plasmodium berghei [13]): 9.2 days and 9.8 days

CC(=O)O.Nc1nc(N)c2c(Cl)c(CNc3ccc(Cl)cc3)ccc2n1.O
Delta MST (Mus musculus [14]; 10 mg/kg): 6.9 days and 6.1 days | Delta MST (Mus musculus [15]): 16.9 days | Delta MST (Mus musculus [16]): 16.9 days and 17.4 days | Delta MST (Mus musculus [17]): 2.7 days

CC(=O)O.Nc1nc(N)c2cc(CNc3ccc4cc(Cl)ccc4c3)ccc2n1.O.O
Delta MST (Plasmodium berghei [1]): 8.3 days and 8.5 days | Delta MST (Plasmodium berghei [2]): 3.3 days | Delta MST (Mus musculus [18]): 20.6 days and 20.7 days | IC50 (L1210 [9]; Mus musculus, L1210, 48 h): 140 nM | IC50 (L1210 [9]): 260 nM

CC(=O)O.Nc1nc(N)c2cc(CNc3cc(Cl)cc(Cl)c3)ccc2n1.O.O
Delta MST (Mus musculus [19]): 0.7 days | Delta MST (Mus musculus [20]): 12.9 days and 6.9 days | Delta MST (Mus musculus [14]): 0.3 days | Delta MST (Mus musculus [15]): 0.3 days | Delta MST (Mus musculus [21]): 6.9 days and 4.7 days | SD90 (Mus musculus [8]): 51 mg/kg/day | IC50 (L1210 [9]; Mus musculus, L1210, 48 h): 120 nM | IC50 (L1210 [9]): 74 nM | Delta MST (Mus musculus [22]): 13.7 days

Nc1nc(N)c2c(Cl)c(CN(C=O)c3ccc(Cl)c(Cl)c3)ccc2n1
Delta MST (Plasmodium berghei [1]): 21.9 days and 21.6 days | Delta MST (Plasmodium berghei [2]): 7.9 days | Delta MST (Plasmodium berghei [3]): 21.9 days | Delta MST (Plasmodium berghei [5]): 24.4 days | Delta MST (Mus musculus [23]): 23.9 days | Delta MST (Mus musculus [17]; 2.5 mg/kg): 4.1 days and 3.1 days

CC(=O)O.Nc1nc(N)c2c(Cl)c(CNc3cccc(Br)c3)ccc2n1.O
Delta MST (Mus musculus [19]; 40 mg/kg): 11.3 days and 11.5 days and 11.7 days | Delta MST (Mus musculus [14]; 10 mg/kg): 7.3 days and 7.5 days and 4.7 days | Delta MST (Mus musculus [24]): 4.7 days | Delta MST (Mus musculus [15]; 20 mg/kg): 8.5 days and 8.3 days | IC50 (L1210 [25]): 2.2 nM | IC50 (L1210 [9]; Mus musculus, L1210, 48 h): 2.1 nM | Delta MST (Mus musculus [17]): 1.5 days

CC(=O)O.Nc1nc(N)c2cc(CNc3ccccc3Cl)ccc2n1.O
Delta MST (Mus musculus [11]): 8.4 days | Delta MST (Mus musculus [26]): 7.9 days | Delta MST (Plasmodium berghei [2]): 0.7 days | Delta MST (Plasmodium berghei [3]; 40 mg/kg): 3.1 days and 1.3 days | Delta MST (Plasmodium berghei [4]): 0.7 days | Delta MST (Plasmodium berghei [5]): 7.7 days | SD90 (Mus musculus [8]): 8 mg/kg/day | IC50 (L1210 [9]; Mus musculus, L1210, 48 h): 93 nM | IC50 (L1210 [9]): 68 nM | Delta MST (Plasmodium berghei [13]): 9.9 days and 8.4 days
